The source made the active and inactive calls. No cut-off for these calls is given here.
What was measured:
[1] = Toxicity in folate-deficient diet fed SCID mouse xenografted with human IGROV1 cells assessed as body weight loss at 28 mg/kg, iv administered […] post 2 days of tumor implantation measured after 48 hrs of last dosage; type: organism-based; conditions: in vivo
Procedure, shortened: (§1)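 Female NCR SCID mice (11 weeks old, ~20 g) are fed a folate-deficient diet from 14 days before implant. IGROV1 fragments (30–60 mg) are trocar-implanted subcutaneously in both flanks, and mice are randomised at 5/group. Tail-vein dosing starts on day 2: 28 mg/kg/inj Q3dx5, or 96 or 150 mg/kg/inj Q3dx4. Vehicle is 5% ethanol, 1% Tween-80, 0.5% NaHCO3 in water at pH 6.5. Caliper tumor mass is (a×b²)/2, T/C is taken when controls reach 700–1200 mg, and weights are recorded daily.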

[2] = Toxicity in standard diet fed SCID mouse xenografted with human IGROV1 cells assessed as body weight loss at 28 mg/kg, iv administered […] post 2 days of tumor implantation measured during compound treatment; type: organism-based; conditions: in vivo, 48 h
Procedure, shortened: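 Standard-diet female NCR SCID mice bearing bilateral s.c. IGROV1 fragments; i.v. tail-vein dosing from day 2 post-implant, Q3dx5, vehicle 5% ethanol/1% Tween-80/0.5% NaHCO3 in water, pH 6.5; mice weighed and assessed daily during and after treatment; weight loss recorded as nadir.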

IGROV-1 [3] = experiment: Antitumor activity against human IGROV1 cells xenografted into folate-deficient diet fed SCID mouse assessed as tumor cell kill at 96 mg/kg, iv administered […] post 2 days of tumor implantation measured on day 20; type: functional
[4] = Toxicity in folate-deficient diet fed SCID mouse xenografted with human IGROV1 cells assessed as body weight loss at 96 and 150 mg/kg, iv administered […] post 2 days of tumor implantation measured after 48 hrs of last dosage; type: organism-based; conditions: in vivo; procedure, shortened: as §1
IGROV-1 [5] = experiment: Antiproliferative activity against human IGROV1 cells expressing human FR-alpha/PCFT assessed as reduction in cell viability measured after 96 hrs in presence of folic acid by Cell-Titer Blue fluorescence analysis; type: functional, cell-based; conditions: IGROV-1, 96 h
IGROV-1 [6] = experiment: Antitumor activity against human IGROV1 cells xenografted into folate-deficient diet fed SCID mouse assessed as tumor growth delay at 96 mg/kg, iv administered […] post 2 days of tumor implantation; type: functional
IGROV-1 [7] = experiment: Antitumor activity against human IGROV1 cells xenografted into folate-deficient diet fed SCID mouse assessed as tumor growth at 96 mg/kg, iv administered […] post 2 days of tumor implantation measured on day 20 relative to control; type: functional
Procedure, shortened: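 Female NCR SCID mice, 11 weeks, ~20 g, on folate-deficient or standard diet from 14 days pre-implant; bilateral s.c. IGROV1 fragments (30–60 mg); 5 mice/group; tail-vein dosing from day 2 (Q3d schedules) in 5% ethanol, 1% Tween-80, 0.5% NaHCO3, water, pH 6.5; caliper mass (a×b²)/2; T/C and T−C delay.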

IGROV-1 [8] = experiment: Antitumor activity against human IGROV1 cells xenografted into folate-deficient diet fed SCID mouse assessed as tumor growth at 28 mg/kg, iv administered […] post 2 days of tumor implantation measured on day 20 relative to control; type: functional; procedure, shortened: as §1
[9] = Toxicity in folate-deficient diet fed SCID mouse xenografted with human IGROV1 cells assessed as body weight loss at 28 mg/kg, iv administered […] post 2 days of tumor implantation measured during compound treatment; type: organism-based; conditions: in vivo, 48 h; procedure, shortened: as §1
IGROV-1 [10] = experiment: Antiproliferative activity against human IGROV1 cells expressing human FR-alpha/PCFT assessed as reduction in cell viability measured after 96 hrs by Cell-Titer Blue fluorescence analysis; type: functional, cell-based; conditions: IGROV-1, 96 h
IGROV-1 [11] = experiment: Antitumor activity against human IGROV1 cells xenografted into folate-deficient diet fed SCID mouse assessed as tumor cell kill at 28 mg/kg, iv administered […] post 2 days of tumor implantation measured on day 20; type: functional; procedure, shortened: as §1
[12] = molecular target: Folate receptor alpha (Homo sapiens) (UniProt P15328); experiment: Displacement of [3H]folic acid from human FR-alpha receptor expressed in Chinese hamster RT16 cells measured after 15 mins relative to folic acid; type: cell-based; design: concentration or dose not given beside the values
Folate receptor alpha (Homo sapiens), sequence (P15328 25-234 limits assumed): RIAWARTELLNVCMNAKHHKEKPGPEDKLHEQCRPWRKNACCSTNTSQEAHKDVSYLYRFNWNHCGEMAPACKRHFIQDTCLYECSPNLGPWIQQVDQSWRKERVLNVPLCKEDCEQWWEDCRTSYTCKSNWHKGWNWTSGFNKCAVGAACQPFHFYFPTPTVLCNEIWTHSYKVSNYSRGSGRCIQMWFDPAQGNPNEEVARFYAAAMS

[13] = molecular target: T1, Proton-coupled folate transporter (Homo sapiens) (UniProt Q96NT5); experiment: Inhibition of [3H]MTX uptake at human PCFT expressed in Chinese hamster R2/PCFT4 cells at 10 uM and pH 5.5 measured after 5 mins; type: cell-based
T1 sequence (whole entry): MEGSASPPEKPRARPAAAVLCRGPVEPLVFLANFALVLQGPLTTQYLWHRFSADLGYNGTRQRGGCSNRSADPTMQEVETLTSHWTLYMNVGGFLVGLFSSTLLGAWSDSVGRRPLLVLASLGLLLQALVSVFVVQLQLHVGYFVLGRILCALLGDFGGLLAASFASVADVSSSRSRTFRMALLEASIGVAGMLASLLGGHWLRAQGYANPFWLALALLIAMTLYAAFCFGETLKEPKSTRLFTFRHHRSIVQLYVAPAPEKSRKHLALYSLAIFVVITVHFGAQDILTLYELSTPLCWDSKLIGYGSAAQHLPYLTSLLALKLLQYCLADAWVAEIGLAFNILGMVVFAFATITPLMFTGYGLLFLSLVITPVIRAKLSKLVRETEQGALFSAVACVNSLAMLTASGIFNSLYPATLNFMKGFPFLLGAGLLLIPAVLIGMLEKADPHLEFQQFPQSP

[14] = molecular target: Bifunctional purine biosynthesis protein ATIC (Homo sapiens) (UniProt P31939); experiment: Inhibition of AICARFTase in human KB cells expressing RFC/FR-alpha/PCFT assessed as cell growth inhibition measured after 96 hrs in presence of 320 uM AICA by Cell-Titer Blue fluorescence analysis; type: cell-based
Bifunctional purine biosynthesis protein ATIC (Homo sapiens), sequence (P31939 whole entry, looked up): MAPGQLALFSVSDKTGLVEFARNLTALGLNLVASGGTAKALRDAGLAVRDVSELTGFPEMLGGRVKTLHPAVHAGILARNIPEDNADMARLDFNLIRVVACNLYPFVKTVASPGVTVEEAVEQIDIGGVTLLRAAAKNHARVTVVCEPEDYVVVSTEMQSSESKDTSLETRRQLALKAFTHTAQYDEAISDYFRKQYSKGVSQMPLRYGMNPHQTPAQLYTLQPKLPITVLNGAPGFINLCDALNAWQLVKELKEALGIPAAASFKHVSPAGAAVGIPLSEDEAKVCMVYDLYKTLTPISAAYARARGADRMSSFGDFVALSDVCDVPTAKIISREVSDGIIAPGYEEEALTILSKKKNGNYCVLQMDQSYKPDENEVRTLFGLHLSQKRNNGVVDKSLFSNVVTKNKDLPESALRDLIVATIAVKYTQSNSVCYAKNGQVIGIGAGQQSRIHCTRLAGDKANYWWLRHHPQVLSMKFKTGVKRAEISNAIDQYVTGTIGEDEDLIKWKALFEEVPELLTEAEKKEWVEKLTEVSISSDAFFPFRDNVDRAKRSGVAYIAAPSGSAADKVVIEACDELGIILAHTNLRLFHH

[15] = molecular target: T2, Proton-coupled folate transporter (Homo sapiens, UniProt Q96NT5); experiment: Inhibition of [3H]MTX uptake at human PCFT expressed in Chinese hamster R2/PCFT4 cells at pH 5.5 measured after 5 mins by Dixon plot analysis; type: cell-based
T2 sequence (Q96NT5 whole entry): T1 sequence (whole entry)

[16] = molecular target: T1, Proton-coupled folate transporter (Homo sapiens); experiment: Inhibition of [3H]MTX uptake at human PCFT expressed in Chinese hamster R2/PCFT4 cells at 1 uM and pH 5.5 measured after 5 mins; type: cell-based
[17] = Cytotoxicity in RFC-null Chinese hamster R2 cells assessed as reduction in cell viability measured after 96 hrs by Cell-Titer Blue fluorescence analysis; type: cell-based; conditions: Cricetulus griseus, R2, 96 h
KB [18] = experiment: Antiproliferative activity against human KB cells expressing human RFC/FR-alpha/PCFT assessed as reduction in cell viability measured after 96 hrs by Cell-Titer Blue fluorescence analysis; type: functional, cell-based
[19] = molecular target: T3, GAR transformylase/AICAR transformylase (Homo sapiens) (UniProt P31939+P22102); experiment: Inhibition of GARFTase/AICARFTase in human KB cells expressing RFC/FR-alpha/PCFT assessed as cell growth inhibition measured after 96 hrs in presence of 10 uM thymidine by Cell-Titer Blue fluorescence analysis; type: cell-based
T3 sequence (P31939 whole entry, looked up, one chain of several): as the sequence (P31939 whole entry, looked up) above

[20] = Cytotoxicity in PCFT-null Chinese hamster R2 cells assessed as reduction in cell viability measured after 96 hrs by Cell-Titer Blue fluorescence analysis; type: cell-based; conditions: Cricetulus griseus, R2, 96 h
[21] = molecular target: T4, Trifunctional purine biosynthetic protein adenosine-3 (Homo sapiens, UniProt P22102); experiment: Inhibition of recombinant N-terminal 6His-tagged human GARFTase assessed as formation of 5,8-dideazafolate from 10-formyl-5,8-dideazafolic acid measured at every 15 seconds over 20 min by spectrophotometric analysis
T4 sequence (P22102 whole entry): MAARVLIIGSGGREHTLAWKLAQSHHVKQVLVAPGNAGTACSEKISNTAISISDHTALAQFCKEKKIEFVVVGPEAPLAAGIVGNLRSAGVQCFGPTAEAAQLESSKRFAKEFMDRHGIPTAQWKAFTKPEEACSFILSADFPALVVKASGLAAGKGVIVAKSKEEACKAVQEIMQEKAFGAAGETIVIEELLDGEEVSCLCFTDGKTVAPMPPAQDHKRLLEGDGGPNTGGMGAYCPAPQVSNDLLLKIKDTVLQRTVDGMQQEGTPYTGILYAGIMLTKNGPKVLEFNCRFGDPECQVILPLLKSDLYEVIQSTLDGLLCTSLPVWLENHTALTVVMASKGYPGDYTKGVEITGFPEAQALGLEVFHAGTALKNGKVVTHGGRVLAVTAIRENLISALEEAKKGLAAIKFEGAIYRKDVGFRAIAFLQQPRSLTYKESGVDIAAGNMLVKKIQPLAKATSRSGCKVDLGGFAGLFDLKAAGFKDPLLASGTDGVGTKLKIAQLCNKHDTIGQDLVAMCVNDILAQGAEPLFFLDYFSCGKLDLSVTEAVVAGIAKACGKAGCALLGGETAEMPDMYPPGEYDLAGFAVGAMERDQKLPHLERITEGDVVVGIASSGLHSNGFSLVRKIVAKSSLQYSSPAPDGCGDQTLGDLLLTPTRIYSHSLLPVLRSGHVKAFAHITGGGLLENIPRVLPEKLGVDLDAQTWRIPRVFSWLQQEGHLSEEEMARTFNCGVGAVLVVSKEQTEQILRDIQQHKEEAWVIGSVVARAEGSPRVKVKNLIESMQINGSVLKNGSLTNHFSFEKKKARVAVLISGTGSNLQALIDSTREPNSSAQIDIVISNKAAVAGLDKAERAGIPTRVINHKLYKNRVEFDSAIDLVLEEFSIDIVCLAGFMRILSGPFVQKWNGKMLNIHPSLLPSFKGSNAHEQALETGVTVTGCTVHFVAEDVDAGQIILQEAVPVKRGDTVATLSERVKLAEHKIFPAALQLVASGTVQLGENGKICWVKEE

[22] = molecular target: T1, Proton-coupled folate transporter (Homo sapiens); experiment: Inhibition of [3H]MTX uptake at human PCFT expressed in Chinese hamster R2/PCFT4 cells at 10 uM and pH 6.8 measured after 5 mins; type: cell-based
[23] = molecular target: T3, GAR transformylase/AICAR transformylase (Homo sapiens); experiment: Inhibition of GARFTase/AICARFTase in human KB cells expressing RFC/FR-alpha/PCFT assessed as cell growth inhibition measured after 96 hrs in presence of 60 uM adenosine by Cell-Titer Blue fluorescence analysis; type: cell-based
KB [24] = experiment: Antiproliferative activity against human KB cells expressing human RFC/FR-alpha/PCFT assessed as reduction in cell viability measured after 96 hrs in presence of folic acid by Cell-Titer Blue fluorescence analysis; type: functional, cell-based
[25] = molecular target: T4, Trifunctional purine biosynthetic protein adenosine-3; experiment: Inhibition of GARFTase in human KB cells expressing RFC/FR-alpha/PCFT assessed as decrease in incorporation of [14C(U)]-glycine into [14C]formyl GAR incubated for 1 hr followed by addition of [14C(U)]-glycine measured after 16 hrs in presence of azaserine; type: cell-based

Structure (SMILES)	inhibition [12] [%]	inhibition [13] [%]	inhibition [14]	Ki [15] [nM]	inhibition [16] [%]	IC50 [17] [nM]	IC50 (KB [18]) [nM]	inhibition [19]	IC50 [20] [nM]	Ki [21] [nM]	inhibition [22]	inhibition [23]	IC50 (KB [24]) [nM]	IC50 [25] [nM]	other results
Nc1nc2[nH]c(CCCc3ccc(C(=O)N[C@@H](CCC(=O)O)C(=O)O)s3)cc2c(=O)[nH]1															Activity [1]: Non-Toxic; Activity [2]: Non-Toxic; LCK (IGROV-1 [3]): 1.4; Activity [4]: Non-Toxic; IC50 (IGROV-1 [5]): 213 nM; Time (IGROV-1 [6]): 9 days; T/C (IGROV-1 [7]): 29%; T/C (IGROV-1 [8]): 35%; Activity [9]: 15%; IC50 (IGROV-1 [10]): 0.95 nM; LCK (IGROV-1 [11]): 1.4
Nc1nc2[nH]c(CCN(C(=O)C(F)(F)F)c3ccc(C(=O)N[C@@H](CCC(=O)O)C(=O)O)cc3)cc2c(=O)[nH]1	< 15	80 to 90	Active	800	30 to 60	> 1000	0.56	Active	> 1000	122	40 to 60%	inactive	924	4.95	
CC(=O)N(CCc1cc2c(=O)[nH]c(N)nc2[nH]1)c1ccc(C(=O)N[C@@H](CCC(=O)O)C(=O)O)cc1	< 15	80 to 90	Active	1680	30 to 60	> 1000	2.57	Active	> 1000	62	Active	inactive	> 1000	5.58	

Reference: ChEMBL document CHEMBL4431326, “Tumor Targeting with Novel 6-Substituted Pyrrolo [2,3-d] Pyrimidine Antifolates with Heteroatom Bridge Substitutions via Cellular Uptake by Folate Receptor α and the Proton-Coupled Folate Transporter and Inhibition of de Novo Purine Nucleotide Biosynthesis” (J Med Chem, 2016)
